From ChEMBL document CHEMBL4715838, “Novel diosgenin derivatives containing 1,3,4-oxadiazole/thiadiazole moieties as potential antitumor agents: Design, synthesis and cytotoxic evaluation” (Eur J Med Chem, 2020)
Active and inactive are the calls of the source. No cut-off for these calls is given here.

How the values were obtained:
A549 [1] = assay: Induction of apoptosis in human A549 cells assessed as increase in cleaved caspase 3 expression at 7.5 to 30 uM by Western blot analysis; assay type: functional, cell-based; conditions: dose 7.5-30 µM
Procedure, shortened: (§1)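 A549 treated with compound (0, 7.5, 15, 30 μM) or diosgenin (0, 15, 30 μM), lysed in RIPA and boiled 10 min. 30 μg protein run on 10% SDS-PAGE, blotted to nitrocellulose, blocked in 5% BSA. Primary antibodies used at 1:1000, HRP secondary at 1:5000 for 2 h, ECL detection. β-actin served as loading control.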

HepG2 [2] = assay: Cytotoxicity against human HepG2 cells assessed as reduction in cell viability measured after 48 hrs by MTT assay; assay type: functional, cell-based; conditions: HepG2, 48 h
Procedure, shortened: (§2)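 Cells in DMEM with 10% FBS, penicillin/streptomycin, 37 °C, 5% CO2. Seeded at 5×10^3 per well directly into medium holding graded concentrations of sample and incubated 48 h. MTT (5 mg/mL in PBS) added for 4 h, medium replaced with DMSO, absorbance read at 492 nm. IC50 taken as the concentration giving 50% inhibition of proliferation; three replicates, means ± SD.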

A549 [3] = assay: Induction of apoptosis in human A549 cells assessed as early apoptotic cells at 30 uM after 48 hrs by AnnexinV-FITC/propidium iodide staining based flow cytometry analysis (reference value: 0.5 to 2.3 %); assay type: functional
A549 [4] = assay: Induction of apoptosis in human A549 cells assessed as increase in Bax expression by Western blot analysis; assay type: functional, cell-based; conditions: dose 7.5-30 µM; procedure, shortened: as §1
A549 [5] = assay: Induction of apoptosis in human A549 cells assessed as increase in cyto-c expression by Western blot analysis; assay type: functional, cell-based; conditions: dose 7.5-30 µM; procedure, shortened: as §1
A549 [6] = assay: Induction of apoptosis in human A549 cells assessed as cell shrinkage at 15 to 30 uM measured after 48 hrs by phase contrast microscopic analysis; assay type: functional, cell-based; conditions: dose 15-30 µM
Procedure, shortened: (§3)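 A549 seeded at 2×10^5 cells/well and allowed to settle 24 h. Then exposed 48 h to test compound (15 or 30 μM) or diosgenin (30 μM); controls received 0.1% DMSO. Cell shape examined by phase contrast microscopy.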

A549 [7] = assay: Induction of mitochondrial depolarization in human A549 cells assessed as increase in depolarized cell population measured after 48 hrs by JC1 dye based flow cytometry; assay type: functional; conditions: dose 15-30 µM
HepG2 [8] = assay: Potency index, ratio of diosgenin IC50 to test compound IC50 for cytotoxicity against human HepG2 cells assessed as reduction in cell viability; assay type: functional
A549 [9] = assay: Induction of apoptosis in human A549 cells assessed as increase in cleaved caspase 9 expression at 7.5 to 30 uM by Western blot analysis; assay type: functional, cell-based; conditions: dose 7.5-30 µM; procedure, shortened: as §1
A549 [10] = assay: Potency index, ratio of diosgenin IC50 to test compound IC50 for cytotoxicity against human A549 cells assessed as reduction in cell viability; assay type: functional
A549 [11] = assay: Induction of apoptosis in human A549 cells assessed as chromatin condensation at 15 to 30 uM measured after 48 hrs by DAPI staining based fluorescence microscopic analysis; assay type: functional, cell-based; conditions: dose 15-30 µM
Procedure, shortened: (§4)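 A549 plated at 2×10^5 cells/well and grown 24 h. Treated 48 h with test compound (15 or 30 μM) or diosgenin (30 μM); vehicle control 0.1% DMSO. Fixed in 4% formaldehyde 1 h at 4 °C, stained with 5 μM DAPI for 10 min at 37 °C in the dark, and viewed by fluorescence microscopy.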

A549 [12] = assay: Cytotoxicity against human A549 cells assessed as reduction in cell viability measured after 48 hrs by MTT assay; assay type: functional, cell-based; conditions: A549, 48 h; procedure, shortened: as §2
A549 [13] = assay: Induction of apoptosis in human A549 cells assessed as membrane blebbing at 15 to 30 uM measured after 48 hrs by phase contrast microscopic analysis; assay type: functional, cell-based; conditions: dose 15-30 µM; procedure, shortened: as §3
A549 [14] = assay: Induction of mitochondrial depolarization in human A549 cells assessed as depolarized cell population at 30 uM measured after 48 hrs by JC1 dye based flow cytometry (reference value: 0.4%); assay type: functional
GES1 = assay: Cytotoxicity against human GES1 cells assessed as reduction in cell viability measured after 48 hrs by MTT assay; assay type: cell-based; conditions: GES1, 48 h; procedure, shortened: as §2
HCT-116 = assay: Cytotoxicity against human HCT-116 cells assessed as reduction in cell viability measured after 48 hrs by MTT assay; assay type: functional, cell-based; conditions: HCT-116, 48 h; procedure, shortened: as §2
A549 [15] = assay: Induction of apoptosis in human A549 cells assessed as late apoptotic cells at 30 uM after 48 hrs by AnnexinV-FITC/propidium iodide staining based flow cytometry analysis (reference value: 1 to 3.1 %); assay type: functional
A549 [16] = assay: Induction of apoptosis in human A549 cells assessed as formation of apoptotic bodies at 15 to 30 uM measured after 48 hrs by phase contrast microscopic analysis; assay type: functional, cell-based; conditions: dose 15-30 µM; procedure, shortened: as §3
MCF7 = assay: Cytotoxicity against human MCF7 cells assessed as reduction in cell viability measured after 48 hrs by MTT assay; assay type: functional, cell-based; conditions: MCF7, 48 h; procedure, shortened: as §2
A549 [17] = assay: Induction of apoptosis in human A549 cells assessed as early apoptotic cells at 15 uM after 48 hrs by AnnexinV-FITC/propidium iodide staining based flow cytometry analysis (reference value: 0.5 to 2.3 %); assay type: functional
A549 [18] = assay: Induction of apoptosis in human A549 cells assessed as decrease in Bcl-2 expression by Western blot analysis; assay type: functional, cell-based; conditions: dose 7.5-30 µM; procedure, shortened: as §1
A549 [19] = assay: Induction of apoptosis in human A549 cells assessed as late apoptotic cells at 15 uM after 48 hrs by AnnexinV-FITC/propidium iodide staining based flow cytometry analysis (reference value: 1 to 3.1 %); assay type: functional
A549 [20] = assay: Induction of apoptosis in human A549 cells assessed as nuclear fragmentation at 15 to 30 uM measured after 48 hrs by DAPI staining based fluorescence microscopic analysis; assay type: functional, cell-based; conditions: dose 15-30 µM; procedure, shortened: as §4
A549 [21] = assay: Induction of apoptosis in human A549 cells assessed as increase in cleaved PARP expression at 7.5 to 30 uM by Western blot analysis; assay type: functional, cell-based; conditions: dose 7.5-30 µM; procedure, shortened: as §1
A549 [22] = assay: Induction of mitochondrial depolarization in human A549 cells assessed as depolarized cell population at 15 uM measured after 48 hrs by JC1 dye based flow cytometry (reference value: 0.4%); assay type: functional
A549 [23] = assay: Induction of apoptosis in human A549 cells assessed as cell rounding at 15 to 30 uM measured after 48 hrs by phase contrast microscopic analysis; assay type: functional, cell-based; conditions: dose 15-30 µM; procedure, shortened: as §3
A549 [24] = assay: Induction of apoptosis in human A549 cells assessed as increase in cleaved PARP expression at 15 to 30 uM by Western blot analysis; assay type: functional, cell-based; conditions: dose 15-30 µM; procedure, shortened: as §1
A549 [25] = assay: Induction of apoptosis in human A549 cells assessed as cell shrinkage at 30 uM measured after 48 hrs by phase contrast microscopic analysis; assay type: functional, cell-based; procedure, shortened: as §3
A549 [26] = assay: Induction of apoptosis in human A549 cells assessed as cell rounding at 30 uM measured after 48 hrs by phase contrast microscopic analysis; assay type: functional, cell-based; procedure, shortened: as §3
A549 [27] = assay: Induction of apoptosis in human A549 cells assessed as membrane blebbing at 30 uM measured after 48 hrs by phase contrast microscopic analysis; assay type: functional, cell-based; procedure, shortened: as §3
A549 [28] = assay: Induction of apoptosis in human A549 cells assessed as increase in cleaved caspase 9 expression at 15 to 30 uM by Western blot analysis; assay type: functional, cell-based; conditions: dose 15-30 µM; procedure, shortened: as §1
A549 [29] = assay: Induction of apoptosis in human A549 cells assessed as formation of apoptotic bodies at 30 uM measured after 48 hrs by phase contrast microscopic analysis; assay type: functional, cell-based; procedure, shortened: as §3
A549 [30] = assay: Induction of apoptosis in human A549 cells assessed as increase in cleaved caspase 3 expression at 15 to 30 uM by Western blot analysis; assay type: functional, cell-based; conditions: dose 15-30 µM; procedure, shortened: as §1

CC(=O)O[C@H]1CC[C@@]2(C)C(=CC[C@H]3[C@@H]4C[C@@H]5O[C@H](CC[C@H](C)c6nnc(-c7cccnc7)s6)[C@@H](C)[C@@H]5[C@@]4(C)CC[C@@H]32)C1
Activity (A549 [1]): Active | IC50 (HepG2 [2]): 11.7 µM | Activity (A549 [3]): 60% | Activity (A549 [4]): Dose-dependent effect | Activity (A549 [5]): Dose-dependent effect | Activity (A549 [6]): Active | Activity (A549 [7]): Dose-dependent effect | Ratio IC50 (HepG2 [8]): 2.9 | Activity (A549 [9]): Active | Ratio IC50 (A549 [10]): 6.7 | Activity (A549 [11]): Active | IC50 (A549 [12]): 3.93 µM | Activity (A549 [13]): Active | Activity (A549 [14]): 26% | IC50 (GES1): 420 µM | IC50 (HCT-116): 29.6 µM | Activity (A549 [15]): 21.3% | Activity (A549 [16]): Active | IC50 (MCF7): > 100 µM | Activity (A549 [17]): 21% | Activity (A549 [18]): Dose-dependent effect | Activity (A549 [19]): 15.1% | Activity (A549 [20]): Active | Activity (A549 [21]): Active | Activity (A549 [22]): 7.5% | Activity (A549 [23]): Active

C[C@@H]1CC[C@@]2(OC1)O[C@H]1C[C@H]3[C@@H]4CC=C5C[C@@H](O)CC[C@]5(C)[C@H]4CC[C@]3(C)[C@H]1[C@@H]2C [DISOGENIN]
Activity (A549 [24]): inactive | IC50 (HepG2 [2]): 33.9 µM | Activity (A549 [3]): 2.5% | Activity (A549 [25]): inactive | Activity (A549 [26]): inactive | Activity (A549 [27]): inactive | IC50 (A549 [12]): 26.4 µM | Activity (A549 [28]): inactive | Activity (A549 [29]): inactive | IC50 (GES1): 101 µM | IC50 (HCT-116): 49.1 µM | Activity (A549 [15]): 2% | IC50 (MCF7): 23.9 µM | Activity (A549 [17]): 2.3% | Activity (A549 [19]): 3.1% | Activity (A549 [30]): inactive
